In brackets after ≈: the same amount, converted by molar mass.
Experiment: Thermodynamic solubility of the compound in phosphate buffer at pH 7.2 to 7.4 at 1 mg after 48 hrs by shake flask method
Assay type: physicochemical
Conditions: read-out: Therm_solubility
Summary of the method: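 Shake-flask method: 1 mg of solid ground in an agate mortar, taken up in 1.0 mL of a 1:1 mixture of phosphate buffer (pH 7.2–7.4) and EtOH, shaken 48 h at 25 °C. An aliquot was filtered (0.45 µm), the filtrate diluted in CH₃CN and analysed by HPLC-UV at 254 nm. Concentration was calculated from a prior calibration curve and corrected for dilution.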

SMILES	solubility thermodynamic at 48 h
CCCOc1ccc(C[C@@H](Cc2ccccc2)C(=O)O)cc1CNC(=O)c1ccc(N2CC3CCC(C3)C2)cc1	10 µg/mL (≈ 18.5 µM)
CCCOc1ccc(C[C@@H](Cc2ccccc2)C(=O)O)cc1CNC(=O)c1ccc(C23CC4CC(CC(C4)C2)C3)cc1	< 1 µg/mL
CCCOc1ccc(C[C@@H](Cc2ccccc2)C(=O)O)cc1CNC(=O)c1ccc(N2CCCC(C)(C)C2)cc1	< 10 µg/mL
CCCOc1ccc(C[C@@H](Cc2ccccc2)C(=O)O)cc1CNC(=O)c1ccc(N2CCCCC2)cc1	10 µg/mL (≈ 19.4 µM)
CCCOc1ccc(C[C@@H](Cc2ccccc2)C(=O)O)cc1CNC(=O)c1ccc(N2C3CCCC2CCC3)cc1	< 10 µg/mL
CCCOc1ccc(C[C@@H](Cc2ccccc2)C(=O)O)cc1CNC(=O)c1ccc(N2C3CC4CC(C3)CC2C4)cc1	< 10 µg/mL
CCCOc1ccc(C[C@@H](Cc2ccccc2)C(=O)O)cc1CNC(=O)c1ccc(N2CCCCCCC2)cc1	< 10 µg/mL
CCCOc1ccc(C[C@@H](Cc2ccccc2)C(=O)O)cc1CNC(=O)c1ccc(N2CC(C)(C)CC(C)(C)C2)cc1	< 10 µg/mL
CCCOc1ccc(C[C@@H](Cc2ccccc2)C(=O)O)cc1CNC(=O)c1ccc(N2C3CCCC2CC3)cc1	10 µg/mL (≈ 18.5 µM)
CCCOc1ccc(C[C@@H](Cc2ccccc2)C(=O)O)cc1CNC(=O)c1ccc(N2CCC(C)(C)CC2)cc1	< 10 µg/mL
